Data on seven molecules can be found in publication PMC8349901 (Journal of Peptide Science, 2021).

The structures appear in SMILES notation. Non-standard residues stand in square brackets, D forms with d. Residues, ends and D or L forms follow the SMILES beside them. Bip = N[C@@H](Cc1ccc(-c2ccccc2)cc1)C(=O)O

For data set [1] the following is noted: amino acid; glycine defined as 0; higher π = more hydrophobic; cited from earlier work.
Data set [2] can be described thus: Self-assembly kinetics by circular dichroism over 24 h. The data set is classed as physicochemical. As to conditions: CD at 0, 1, 2, 4, 12, 24 h; 0.2 mM peptide, 5% HFIP/water, 25°C. The procedure, abridged:
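Lyophilized peptide, quantified by 215-nm HPLC calibration tied to amino acid analysis, was dissolved in HFIP, then water was added (pH 3–4 from residual TFA). Solutions were vortexed for 1 min and sonicated for 5 min. Spectra were scanned from 260 to 190 nm in a 0.1-mm quartz cell with 1.0-nm step, 1.0-nm bandwidth and 3 s per step, starting immediately after preparation.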
For orientation: Circular dichroism is widely used to follow secondary structure.

A short description of data set [3]: Negative-stain TEM of self-assembled nanoribbon morphology. It is filed as physicochemical. As to conditions: 0.2 mM peptide, 5% HFIP/water, average of at least 100 measurements; for Nanoribbon width: pH 3–4, room temperature. The procedure, abridged: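 Peptide, quantified by HPLC peak area against amino-acid-analysis-calibrated curves, dissolved in HFIP and diluted with water to 0.2 mM (5% HFIP, pH 3–4 from residual TFA). Vortexed 1 min, sonicated 5 min. Assembled sample applied to carbon-coated copper grids for 30 s, blotted, stained 2 min with 5% uranyl acetate, and water-washed. Imaged at 80 kV. Dimensions averaged over ≥100 distinct fibrils.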

Turning to `N[C@@H](CCc1ccccc1)C(=O)O` [Hph, homophenylalanine], the “partition coefficient (π) between octanol and water relative to glycine” value in data set [1] is recorded as 2.10.
On to `CC(=O)N[C@@H](Cc1c[nH]c2ccccc12)C(=O)N[C@@H](CCCCN)C(=O)N[C@@H](Cc1c[nH]c2ccccc12)C(=O)N[C@@H](CCC(=O)O)C(=O)N[C@@H](Cc1c[nH]c2ccccc12)C(=O)N[C@@H](CCCCN)C(=O)N[C@@H](Cc1c[nH]c2ccccc12)C(=O)N[C@@H](CCC(=O)O)C(N)=O` [Peptide 3, Ac‐(WKWE)2‐NH2] (Ac-WKWEWKWE-NH2), for which the “evolution of CD signal over 24 h (self-assembly kinetics)” value in data set [2] is “occurring over 24 h”. This molecule also came in with a Nanoribbon width in data set [3] of 7.3 ± 1.6 nm.
In the same order, the values of `CC(=O)N[C@@H](Cc1ccc(-c2ccccc2)cc1)C(=O)N[C@@H](CCCCN)C(=O)N[C@@H](Cc1ccccc1)C(=O)N[C@@H](CCC(=O)O)C(=O)N[C@@H](Cc1ccccc1)C(=O)N[C@@H](CCCCN)C(=O)N[C@@H](Cc1ccccc1)C(=O)N[C@@H](CCC(=O)O)C(N)=O` [Peptide 9, Ac‐BipKFEFKFE‐NH2] (Ac-[Bip]KFEFKFE-NH2) are “intensified dramatically over 24 h” and 2.9 ± 0.5 nm.
For `CC(=O)N[C@@H](Cc1ccccc1)C(=O)N[C@@H](CCCCN)C(=O)N[C@@H](Cc1ccccc1)C(=O)N[C@@H](CCC(=O)O)C(=O)N[C@@H](Cc1ccccc1)C(=O)N[C@@H](CCCCN)C(=O)N[C@@H](Cc1ccccc1)C(=O)N[C@@H](CCC(=O)O)C(N)=O` [Peptide 1, Ac‐(FKFE)2‐NH2], the Nanoribbon width in data set [3] is recorded as 8.8 ± 0.8 nm. The same molecule showed a Helical pitch in data set [3] (left-handed helical nanoribbons) of 19.1 ± 1.3 nm.
For `N[C@@H](Cc1ccccc1)C(=O)O` [Phe, phenylalanine], the “partition coefficient (π) between octanol and water relative to glycine” value in data set [1] is 1.79.
For the molecule `CC(=O)N[C@@H](Cc1ccc(-c2ccccc2)cc1)C(=O)N[C@@H](CCCCN)C(=O)N[C@@H](Cc1ccc(-c2ccccc2)cc1)C(=O)N[C@@H](CCC(=O)O)C(=O)N[C@@H](Cc1ccc(-c2ccccc2)cc1)C(=O)N[C@@H](CCCCN)C(=O)N[C@@H](Cc1ccc(-c2ccccc2)cc1)C(=O)N[C@@H](CCC(=O)O)C(N)=O` [Peptide 6, Ac‐(BipKBipE)2‐NH2] (Ac-[Bip]K[Bip]E[Bip]K[Bip]E-NH2), in data set [2], the “evolution of CD signal over 24 h (self-assembly kinetics)” value was “no effect on evolution of signal intensity over time”. This molecule also came in with a Nanoribbon width in data set [3] of 5.5 ± 0.9 nm.
In the case of `N[C@@H](Cc1c[nH]c2ccccc12)C(=O)O` [Trp, tryptophan], the “partition coefficient (π) between octanol and water relative to glycine” value in data set [1] is given as 2.25.
